For 20 molecules, IC50 and Ratio IC50 results are on record in ChEMBL document CHEMBL1152572, “Synthesis and antimalarial activity of new chloroquine analogues carrying a multifunctional linear side chain” (Bioorg Med Chem, 2009).

Each structure is given as a SMILES string.

Test [1] has as its system Plasmodium falciparum. Put plainly: Antiplasmodial activity against chloroquine-sensitive Plasmodium falciparum HB3 assessed as SYBR Green 1 fluorescence emission after 72 hrs. In kind it is functional, organism-based. The note with it: HB3, 72 h. The method in brief:
(§1)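 Sorbitol-synchronized P. falciparum cultures (>95% ring stage) exposed to serial drug dilutions in complete medium at 0.5% parasitemia, 1% hematocrit final. Incubated 72 h, 37 °C. SYBR Green I then added, 1 h at 37 °C. Fluorescence read at 530 nm emission, 490 nm excitation. Each dilution run in triplicate; IC50 averaged from at least two separate assays.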

Test [2] is described as follows: Resistance index, ratio IC50 for chloroquine-resistant Plasmodium falciparum Dd2 to IC50 for chloroquine-sensitive Plasmodium falciparum HB3. It is filed as functional.
Test [3] has as its system Plasmodium falciparum. Put plainly: Antiplasmodial activity against chloroquine-resistant Plasmodium falciparum Dd2 assessed as SYBR Green 1 fluorescence emission after 72 hrs. It is filed as functional, organism-based. The note with it: Dd2, 72 h. The method in brief:
as §1

As for `CCN(CC)CCCN(CC)CCOc1ccnc2cc(Cl)ccc12`, the IC50 worked out at 321 nM in test [1] and 409 nM in test [3]. Besides, the Ratio IC50 in test [2] turned out to be 1.3.
The corresponding values for `CCN(CC)CCCCC(=O)NCCNc1ccnc2cc(Cl)ccc12` are 228 nM, 1190 nM and 5.2.
The corresponding values for `CCN(CC)CCCNCCOc1ccnc2cc(Cl)ccc12` are 94.6 nM, 214 nM and 2.3.
With `CCN(CC)CCN(CCNc1ccnc2cc(Cl)ccc12)CCN(CC)CC`, the IC50 was determined as 7 nM in test [1] and 151 nM in test [3]. Besides, the Ratio IC50 in test [2] turned out to be 21.5.
With `CCN(CC)CCCCCNCCNc1ccnc2cc(Cl)ccc12`, the IC50 in test [1] is 28.9 nM; in test [3], 459 nM. Further, the Ratio IC50 in test [2] was determined as 15.9.
For the molecule `CCN(CC)CCCCCN(CC)CCNc1ccnc2cc(Cl)ccc12`, the values for the IC50 in test [1] and in test [3] were 8.9 nM and 38.7 nM, respectively. Moreover, in test [2], the Ratio IC50 was determined as 4.3.
Turning to `CCN(CC)CCCCN(CC)CCNc1ccnc2cc(Cl)ccc12`, the IC50 worked out at 5.1 nM in test [1] and 36.2 nM in test [3]. The Ratio IC50 in test [2] was 7.1.
Take `CCN(CC)CCN(CC)CCNc1ccnc2cc(Cl)ccc12`: the half-inhibitory concentration (IC50) stood at 5 nM in test [1] and 53 nM in test [3]. Besides, the Ratio IC50 in test [2] was determined as 10.5.
On to `CCN(CC)CCCCCCN(CC)CCNc1ccnc2cc(Cl)ccc12`, for which the IC50 in test [1] came to 5 nM; in test [3], 19.9 nM. Also, in test [2], the Ratio IC50 worked out at 4.
On to `CCN(CC)CCCN(CC)CCCOc1ccnc2cc(Cl)ccc12`, for which the results for the IC50 in test [1] and in test [3] were 77.5 nM and 108 nM, respectively. Further, the Ratio IC50 in test [2] came to 1.4.
Turning to `CCN(CC)CCC(=O)NCCOc1ccnc2cc(Cl)ccc12`, the IC50 in test [1] is 1710 nM; in test [3] it was 1460 nM. Besides, the Ratio IC50 in test [2] is 0.9.
In the case of `CCN(CC)CCCCCC(=O)NCCNc1ccnc2cc(Cl)ccc12`, the IC50 in test [1] was found to be 287 nM; in test [3], 2700 nM. The Ratio IC50 in test [2] was determined as 9.4.
Consider `CCN(CC)CCCNCCCOc1ccnc2cc(Cl)ccc12`, for which the values for the IC50 in test [1] and in test [3] were 19.7 nM and 240 nM, respectively. In addition, the Ratio IC50 in test [2] is 12.2.
Turning to `CCN(CC)CCCC(=O)NCCNc1ccnc2cc(Cl)ccc12`, the IC50 in test [1] was determined as 225 nM; in test [3], 1190 nM. The Ratio IC50 in test [2] is 5.3.
On to `CCN(CC)CCC(=O)NCCCOc1ccnc2cc(Cl)ccc12`, for which the IC50 in test [1] came to 2320 nM; in test [3] it was 752 nM. The Ratio IC50 in test [2] was found to be 0.3.
Turning to `CCN(CC)CCCCNCCNc1ccnc2cc(Cl)ccc12`, the IC50 came out at 30.7 nM in test [1] and 1270 nM in test [3]. Further, the Ratio IC50 in test [2] amounted to 41.5.
`CCN(CC)CCCCCCNCCNc1ccnc2cc(Cl)ccc12`: the IC50 came to 68.9 nM in test [1] and 231 nM in test [3]. For the same molecule, the Ratio IC50 in test [2] was found to be 3.4.
Take `CCN(CC)CC(=O)NCCNc1ccnc2cc(Cl)ccc12`: the IC50 in test [1] was found to be 715 nM; in test [3] it was 3360 nM. For the same molecule, in test [2], the Ratio IC50 was 4.7.
In the case of `CCN(CC)CCNCCNc1ccnc2cc(Cl)ccc12`, the IC50 in test [1] was 10.8 nM; in test [3] it was 1570 nM. Moreover, in test [2], the Ratio IC50 turned out to be 145.
With `CCN(CC)CCC(=O)NCCNc1ccnc2cc(Cl)ccc12`, the Ratio IC50 in test [2] is 24.1.
